Experimental data: ChEMBL document CHEMBL1133472, “Synthesis and evaluation of N,N-dialkyl enkephalin-based affinity labels for delta opioid receptors” (J Med Chem, 2000)
Square brackets hold non-standard residues; d marks the D form. Peptide text beside a SMILES is read from it. * marks the point of attachment. ξ: configuration not given here. Tyr(Nα,Nα-Bn2) = O=C([C@H](Cc1ccc(O)cc1)N(Cc1ccccc1)Cc1ccccc1)*; Tyr(Nα,Nα-allyl2) = C=CCN(CC=C)[C@@H](Cc1ccc(O)cc1)C(=O)*; X1 = O=C(C(Cc1ccc(O)cc1)N(Cc1ccccc1)Cc1ccccc1)*; Phe(4-NH2) = Nc1ccc(C[C@H](N)C(=O)O)cc1; Aib = CC(C)(N)C(=O)O; BrAc = O=C(CBr)*; ξA = CC(N)C(=O)O

How the values were obtained:
Mu-type opioid receptor = Mu-type opioid receptor (Rattus norvegicus, UniProt P33535); experiment: Binding affinity was measured in cloned Opioid receptor mu 1 expressed in CHO cells using [3H]- DAMGO as radioligand.; assay type: cell-based
Procedure, shortened: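 Rat µ receptor stably expressed in CHO cells; membranes (100 µg protein) incubated 90 min at 22 °C in 50 mM Tris pH 7.4 with 3 mM Mg2+ and bestatin, captopril, L-leucyl-L-leucine. [3H]DAMGO at 0.5-0.8 nM; nonspecific binding with 10 µM DAMGO. Filtration on PEI-presoaked GF/B filters, scintillation counting.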

[1] = biological target: Delta-type opioid receptor (Mus musculus, UniProt P32300); experiment: Binding affinity was measured in cloned Opioid receptor delta 1 expressed in CHO cells using [3H]- DPDPE as radioligand.; assay type: cell-based
Procedure, shortened: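 Mouse δ receptor stably expressed in CHO cells; washed membranes (100 µg protein) incubated 90 min at 22 °C in 50 mM Tris pH 7.4 with 3 mM Mg2+ and peptidase inhibitors (bestatin, captopril, L-leucyl-L-leucine). [3H]DPDPE at 0.5-0.8 nM; nonspecific binding with 10 µM DPDPE. Filtration on PEI-soaked GF/B, scintillation counting.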

[2] = tested on: mu (Rattus norvegicus) & delta (Mus musculus) opioid receptors; experiment: Ratio of IC50 against mu opioid receptor to that of delta opioid receptor

Sequence of Delta-type opioid receptor (P32300 whole entry): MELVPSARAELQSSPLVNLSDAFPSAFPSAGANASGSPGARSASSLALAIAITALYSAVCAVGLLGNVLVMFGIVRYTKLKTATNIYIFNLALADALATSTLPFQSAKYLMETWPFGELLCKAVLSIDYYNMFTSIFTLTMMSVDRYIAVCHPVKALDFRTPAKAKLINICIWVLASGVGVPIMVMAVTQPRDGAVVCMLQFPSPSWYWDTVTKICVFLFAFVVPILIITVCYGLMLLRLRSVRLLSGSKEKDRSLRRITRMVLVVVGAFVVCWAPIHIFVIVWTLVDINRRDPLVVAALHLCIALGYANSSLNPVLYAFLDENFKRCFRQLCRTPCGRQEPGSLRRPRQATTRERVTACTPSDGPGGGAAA
Sequence of Mu-type opioid receptor (P33535 whole entry, looked up): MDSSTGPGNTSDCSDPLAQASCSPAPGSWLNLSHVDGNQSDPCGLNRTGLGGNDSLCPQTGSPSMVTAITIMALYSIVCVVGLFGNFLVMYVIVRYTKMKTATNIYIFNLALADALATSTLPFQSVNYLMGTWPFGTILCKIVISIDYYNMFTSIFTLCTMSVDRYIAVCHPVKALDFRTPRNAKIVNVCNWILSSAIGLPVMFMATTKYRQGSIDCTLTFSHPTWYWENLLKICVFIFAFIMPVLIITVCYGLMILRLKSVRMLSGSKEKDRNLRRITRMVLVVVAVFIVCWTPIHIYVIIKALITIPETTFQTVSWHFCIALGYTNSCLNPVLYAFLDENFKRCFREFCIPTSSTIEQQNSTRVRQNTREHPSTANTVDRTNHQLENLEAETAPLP

Compound	IC50 (Mu-type opioid receptor)	IC50 [1]	Ratio [2]
CC(C)C[C@H](NC(=O)[C@H](Cc1ccc(N=C=S)cc1)NC(=O)CNC(=O)CNC(=O)[C@H](Cc1ccc(O)cc1)N(Cc1ccccc1)Cc1ccccc1)C(=O)O	1900 nM	34.9 nM	54
CC(C)C[C@H](NC(=O)[C@H](Cc1ccc(NCCl)cc1)NC(=O)CNC(=O)CNC(=O)[C@H](Cc1ccc(O)cc1)N(Cc1ccccc1)Cc1ccccc1)C(=O)O	19000 nM	145 nM	131
C=CCN(CC=C)[C@@H](Cc1ccc(O)cc1)C(=O)NC(C)(C)C(=O)NC(C)(C)C(=O)N[C@@H](Cc1ccccc1)C(=O)N[C@@H](CC(C)C)C(=O)O (HELM PEPTIDE1{[C=CCN(CC=C)[C@@H](Cc1ccc(O)cc1)C(=O)[*:2]].[Aib].[Aib].F.L}$$$$V2.0)	18900 nM	703 nM	27
CC(C)C[C@H](NC(=O)[C@H](Cc1ccccc1)NC(=O)CNC(=O)CNC(=O)[C@H](Cc1ccc(O)cc1)N(Cc1ccccc1)Cc1ccccc1)C(=O)O (HELM PEPTIDE1{[O=C([C@H](Cc1ccc(O)cc1)N(Cc1ccccc1)Cc1ccccc1)[*:2]].G.G.F.L}$$$$V2.0)	1600 nM	78.2 nM	20
CC(C)C[C@H](NC(=O)[C@H](Cc1ccc(NC(=O)CBr)cc1)NC(=O)CNC(=O)CNC(=O)C(Cc1ccc(O)cc1)N(Cc1ccccc1)Cc1ccccc1)C(=O)O (stereo partly drawn) (X1-GG[Phe(4-NH2)](BrAc)L-OH)	–	–	61
CC(C)C[C@H](NC(=O)[C@H](Cc1ccc(NC(=O)CBr)cc1)NC(=O)CNC(=O)CNC(=O)[C@H](Cc1ccc(O)cc1)N(Cc1ccccc1)Cc1ccccc1)C(=O)O ({Tyr(Nα,Nα-Bn2)}-GG[Phe(4-NH2)](BrAc)L-OH)	9100 nM	149 nM	–
C=CCN(CC=C)[C@@H](Cc1ccc(O)cc1)C(=O)NC(C)(C)C(=O)NC(C)C(=O)N[C@@H](Cc1ccc(N)cc1)C(=O)N[C@@H](CC(C)C)C(=O)O (stereo partly drawn) ({Tyr(Nα,Nα-allyl2)}-[Aib][ξA][Phe(4-NH2)]L-OH)	87700 nM	1390 nM	63
C=CCN(CC=C)[C@@H](Cc1ccc(O)cc1)C(=O)NC(C)C(=O)NC(C)C(=O)N[C@@H](Cc1ccc(NC(=O)CBr)cc1)C(=O)N[C@@H](CC(C)C)C(=O)O (stereo partly drawn) ({Tyr(Nα,Nα-allyl2)}-[ξA][ξA][Phe(4-NH2)](BrAc)L-OH)	> 10000 nM	392 nM	–
